In PMC4535313 (Bioorganic & medicinal chemistry letters, 2014):
Values belong to the compound of their own block, whether it stands above or below them.

Experiments:
[1] = target: T1, PLD1 (Homo sapiens, UniProt Q13393); experiment: Cellular PLD1 assay with Calu-1 cells; assay type: cell-based
T1 sequence (Q13393 1-1074): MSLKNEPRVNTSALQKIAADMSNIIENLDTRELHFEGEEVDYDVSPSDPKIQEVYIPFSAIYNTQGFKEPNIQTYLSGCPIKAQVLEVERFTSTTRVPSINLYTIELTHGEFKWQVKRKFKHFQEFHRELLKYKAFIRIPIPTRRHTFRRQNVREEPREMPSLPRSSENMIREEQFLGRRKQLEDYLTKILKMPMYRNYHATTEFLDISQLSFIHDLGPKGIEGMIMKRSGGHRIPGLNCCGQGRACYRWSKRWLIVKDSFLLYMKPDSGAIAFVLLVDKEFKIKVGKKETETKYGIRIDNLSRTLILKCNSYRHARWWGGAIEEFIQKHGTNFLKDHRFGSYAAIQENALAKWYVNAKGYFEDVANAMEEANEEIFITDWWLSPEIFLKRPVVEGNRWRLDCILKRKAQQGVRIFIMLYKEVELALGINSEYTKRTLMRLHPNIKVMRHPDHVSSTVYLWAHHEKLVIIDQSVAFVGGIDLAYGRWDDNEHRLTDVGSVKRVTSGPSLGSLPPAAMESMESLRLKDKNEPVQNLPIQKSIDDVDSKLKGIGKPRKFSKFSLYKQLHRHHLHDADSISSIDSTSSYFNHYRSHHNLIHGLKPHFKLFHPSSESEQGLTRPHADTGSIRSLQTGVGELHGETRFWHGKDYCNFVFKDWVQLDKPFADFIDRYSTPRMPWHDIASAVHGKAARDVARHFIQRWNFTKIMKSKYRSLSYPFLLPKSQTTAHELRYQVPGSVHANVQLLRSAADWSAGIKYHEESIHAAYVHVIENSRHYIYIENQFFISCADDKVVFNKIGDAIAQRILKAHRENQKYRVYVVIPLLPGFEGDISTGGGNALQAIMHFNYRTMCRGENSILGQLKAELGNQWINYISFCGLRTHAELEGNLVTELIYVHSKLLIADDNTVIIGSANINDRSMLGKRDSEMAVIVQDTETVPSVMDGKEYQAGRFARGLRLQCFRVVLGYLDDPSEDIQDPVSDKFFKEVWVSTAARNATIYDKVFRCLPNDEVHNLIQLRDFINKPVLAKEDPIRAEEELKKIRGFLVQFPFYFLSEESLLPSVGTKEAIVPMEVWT
In short: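 Calu-1 cells used for cell-based PLD1 inhibition readout. Each IC50 determined in triplicate.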

[2] = target: PLD2 (Homo sapiens, UniProt O14939); settings: recently reported inhibitors, Fig. 1; cited from earlier work
[3] = Metabolic stability in rat microsomes; assay type: in vitro ADME

PLD2, sequence (O14939 whole entry, species assumed): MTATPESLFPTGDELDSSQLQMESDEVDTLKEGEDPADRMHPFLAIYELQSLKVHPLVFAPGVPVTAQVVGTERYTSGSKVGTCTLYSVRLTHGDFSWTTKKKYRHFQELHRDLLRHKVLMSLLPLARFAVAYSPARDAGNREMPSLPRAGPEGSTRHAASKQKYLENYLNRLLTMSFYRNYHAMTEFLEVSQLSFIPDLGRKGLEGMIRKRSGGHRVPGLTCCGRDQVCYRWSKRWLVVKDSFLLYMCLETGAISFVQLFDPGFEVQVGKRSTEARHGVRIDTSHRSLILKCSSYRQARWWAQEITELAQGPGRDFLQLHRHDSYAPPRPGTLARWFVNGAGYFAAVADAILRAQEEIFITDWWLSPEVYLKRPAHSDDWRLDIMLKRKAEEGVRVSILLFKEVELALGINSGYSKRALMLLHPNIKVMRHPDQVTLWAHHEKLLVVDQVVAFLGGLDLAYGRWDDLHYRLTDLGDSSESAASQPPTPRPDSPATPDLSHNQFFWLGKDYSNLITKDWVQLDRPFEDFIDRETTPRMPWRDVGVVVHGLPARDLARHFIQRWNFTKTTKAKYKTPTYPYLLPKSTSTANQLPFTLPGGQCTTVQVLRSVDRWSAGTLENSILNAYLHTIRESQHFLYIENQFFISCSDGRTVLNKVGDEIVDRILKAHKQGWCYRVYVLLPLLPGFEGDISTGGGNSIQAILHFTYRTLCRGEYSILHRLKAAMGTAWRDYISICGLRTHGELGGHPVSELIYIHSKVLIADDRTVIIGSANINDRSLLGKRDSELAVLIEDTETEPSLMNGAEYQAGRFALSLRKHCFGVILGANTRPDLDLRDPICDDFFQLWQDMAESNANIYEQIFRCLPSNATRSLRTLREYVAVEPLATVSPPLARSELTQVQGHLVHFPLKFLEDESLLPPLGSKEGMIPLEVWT

SMILES: CC(CNC(=O)c1ccc(F)c(F)c1)N1CCC2(CC1)C(=O)NCN2c1ccccc1 (stereo not drawn) [8f]
IC50 [1]: ~1 µM

SMILES: O=C(NCCN1CCC2(CC1)C(=O)NCN2c1cccc(F)c1)c1ccc(F)c(F)c1 [compound 4]
fold PLD2 selective [2]: 53 fold

Clhep [3]: 70 mL/min/kg
SMILES: CC1CC(n2c(=O)[nH]c3ccccc32)CCN1CCNC(=O)c1ccc(F)cc1 (stereo not drawn) [compound 9]
